In publication PMC4433557 (ACS chemical biology, 2015):
Each block holds one molecule with its values, some of them ahead of it. Where a SMILES comes first, the peptide text is derived from it. Where no end group is shown, it is not given here. [ ]: non-standard residue; d: D form. Phe(4-F) = N[C@@H](Cc1ccc(F)cc1)C(=O)O; pS = N[C@@H](COP(=O)(O)O)C(=O)O; βAla = NCCC(=O)O

How the values were obtained:
[1] = system: phospho-CtIP and BRCA1 (BRCT)2; experiment: pull down-western of phospho-CtIP-myc from cell lysates with BRCA1; format: binding; conditions: synthesized peptide, increasing concentrations
BRCA1 (BRCT)2 = BRCA1 (BRCT)2 (Homo sapiens, UniProt P38398); experiment: isothermal titration calorimetry with TR-; format: binding; conditions: ITC
[2] = biological target: BRCA1 (BRCT)2 (thioredoxin-(BRCT)2 fusion) (Homo sapiens, UniProt P38398); experiment: competition fluorescence polarization assay against FAM-β-A-pSPTF-NH2; format: binding
Outline: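 Competition fluorescence polarization: 20 nM FAM-β-A-pSPTF tracer plus 2.7 μM thioredoxin-(BRCT)2 fusion, titrated with variable concentrations of test peptide. IC50 obtained by fitting a four-parameter logistic equation.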

[3] = biological target: BACH1-derived tetrapeptide (Homo sapiens) (UniProt Q9BX63); conditions: cited from earlier work
BACH1-derived tetrapeptide (Homo sapiens), sequence (Q9BX63 whole entry, looked up, tested part not stated): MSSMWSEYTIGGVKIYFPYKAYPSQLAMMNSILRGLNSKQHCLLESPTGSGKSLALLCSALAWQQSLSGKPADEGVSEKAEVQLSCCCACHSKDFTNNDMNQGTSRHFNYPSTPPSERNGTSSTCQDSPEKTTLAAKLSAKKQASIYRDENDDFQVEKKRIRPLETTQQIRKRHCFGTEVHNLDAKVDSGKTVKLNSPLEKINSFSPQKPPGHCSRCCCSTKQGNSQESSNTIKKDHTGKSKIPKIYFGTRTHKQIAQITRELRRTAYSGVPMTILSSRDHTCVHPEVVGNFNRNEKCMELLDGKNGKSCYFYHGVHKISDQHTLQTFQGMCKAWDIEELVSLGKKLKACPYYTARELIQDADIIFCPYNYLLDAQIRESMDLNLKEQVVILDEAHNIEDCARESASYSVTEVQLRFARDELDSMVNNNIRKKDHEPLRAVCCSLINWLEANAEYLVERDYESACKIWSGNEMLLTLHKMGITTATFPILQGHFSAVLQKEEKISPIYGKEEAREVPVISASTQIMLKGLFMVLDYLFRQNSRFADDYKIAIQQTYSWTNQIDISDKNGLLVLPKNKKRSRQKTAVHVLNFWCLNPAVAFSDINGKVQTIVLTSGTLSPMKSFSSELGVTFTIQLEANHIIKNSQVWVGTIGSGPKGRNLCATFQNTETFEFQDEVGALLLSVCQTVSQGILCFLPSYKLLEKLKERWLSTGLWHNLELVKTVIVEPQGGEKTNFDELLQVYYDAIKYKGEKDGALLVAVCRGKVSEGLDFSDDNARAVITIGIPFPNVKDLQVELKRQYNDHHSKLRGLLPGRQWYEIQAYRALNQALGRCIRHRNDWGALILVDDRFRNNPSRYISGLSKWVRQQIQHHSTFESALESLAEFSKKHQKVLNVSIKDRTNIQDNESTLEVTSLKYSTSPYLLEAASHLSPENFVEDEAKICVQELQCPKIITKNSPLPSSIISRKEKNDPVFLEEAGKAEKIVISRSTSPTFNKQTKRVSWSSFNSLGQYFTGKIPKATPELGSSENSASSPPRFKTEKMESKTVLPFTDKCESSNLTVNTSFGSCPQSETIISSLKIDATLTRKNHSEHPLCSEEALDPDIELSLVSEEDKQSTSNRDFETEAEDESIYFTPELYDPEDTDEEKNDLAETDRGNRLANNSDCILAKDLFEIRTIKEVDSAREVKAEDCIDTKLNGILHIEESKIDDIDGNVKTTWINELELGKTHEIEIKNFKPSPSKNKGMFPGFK

GST-BRCA1 (BRCT)2 N1774A = experiment: fluorescence polarization binding to GST-BRCA1; parameters: species or system human; conditions: FP; FITC-BACH1 peptide
Outline: (§1)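 Direct fluorescence polarization of GST-BRCA1 (BRCT)2 point mutants and wild type, using either the labelled BACH1 phosphopeptide (FITC-[…]-NH2) or FAM-β-Ala-labelled test peptide as probe. KD for each mutant was determined by FP, then normalized to the wild-type GST-(BRCT)2 KD.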

GST-BRCA1 (BRCT)2 E1698A = experiment: fluorescence polarization binding to GST-BRCA1; parameters: species or system human; conditions: FP; FITC-BACH1 peptide
Outline: as §1

GST-BRCA1 (BRCT)2 S1655A = experiment: fluorescence polarization binding to GST-BRCA1; parameters: species or system human; conditions: FP; fluorescent peptides FAM-β-Ala-8.6 or FITC-BACH1 peptide
Outline: as §1

GST-BRCA1 (BRCT)2 K1702M = experiment: fluorescence polarization binding to GST-BRCA1; parameters: species or system human; conditions: FP; FITC-BACH1 peptide
Outline: as §1

[4] = biological target: thioredoxin-(BRCT)2 fusion (human) (UniProt P38398); experiment: ITC
[5] = biological target: GST-BRCA1 (BRCT)2 K1702M (human) (UniProt P38398); experiment: fluorescence polarisation
[6] = biological target: thioredoxin-(BRCT)2 fusion (human) (UniProt P38398); experiment: fluorescence polarisation

Molecule: 8.6 Nat: peptide 8.6 with the two 4FPhe substituted with Phe (MCTIDFDEYRFRKT)
blocking of binding of phospho-CtIP and BRCA1 in cell lysates [1]: able to block the binding
binding after substitution of the two 4FPhe with Phe (BRCA1 (BRCT)2): did not significantly abrogate binding

Molecule: 8.6E8pS: mutant of peptide 8.6 containing the Glu to pSer mutation (MCTID[Phe(4-F)]D[pS]YR[Phe(4-F)]RKT)
fold lower KD than peptide 8.6 (BRCA1 (BRCT)2; 25 °C, pH 7.4, TR-(BRCT)2 20 uM, peptide 214 μM): 10 fold

Molecule: CSCC[C@H](NC(C)=O)C(=O)N[C@@H](CS)C(=O)N[C@@H](Cc1ccc(O)cc1)C(=O)N[C@@H](CC(=O)O)C(=O)N[C@@H](Cc1ccc(F)cc1)C(=O)N[C@@H](CC(=O)O)C(=O)N[C@H](C(=O)N[C@H](C(=O)N[C@@H](CC(N)=O)C(=O)N[C@@H](CC(=O)O)C(=O)N[C@@H](Cc1c[nH]cn1)C(=O)N[C@H](C(=O)N[C@@H](Cc1ccc(F)cc1)C(N)=O)[C@@H](C)O)[C@@H](C)O)[C@@H](C)O [8.5] (HELM PEPTIDE1{[ac].M.C.Y.D.[O=C([C@H](Cc1ccc(F)cc1)N[*:1])[*:2]].D.T.T.N.D.H.T.[O=C([C@H](Cc1ccc(F)cc1)N[*:1])[*:2]].[am]}$$$$V2.0)
IC50 [2]: 26 ± 2 µM

Molecule: BRCA1 BRCT2 (from UniProt P38398)
Kd [3]: 0.19 µM

Molecule: FITC-SRSTpSTPFNK-NH2 [pSer peptide]
change in affinity, N1774A versus wild type (GST-BRCA1 (BRCT)2 N1774A): no significant change in affinity
change in affinity, E1698A versus wild type (GST-BRCA1 (BRCT)2 E1698A): no significant change in affinity
binding to S1655A mutant versus wild type (GST-BRCA1 (BRCT)2 S1655A): completely abolished recognition
binding to K1702M mutant versus wild type (GST-BRCA1 (BRCT)2 K1702M): completely abolished recognition

Molecule: Y9A: Tyr to Ala mutant of peptide 8.6 (MCTID[Phe(4-F)]DEAR[Phe(4-F)]RKT)
competitive binding of alanine mutant relative to wild-type 8.6 ([2]; competition FP, TR-BRCA1 (BRCT)2 2.5 μM, FAM-β-Ala-pSPTF-NH2 20 nM): competed more effectively for binding than the wild-type 8.6

Molecule: MCTID[Phe(4-F)]D[pS]YR[Phe(4-F)]RKT [peptide 8.6E8pS]
fold lower KD than peptide 8.6 [4]: 10 fold

Molecule: {FAM-βAla}-MCTIDFDEYRFRKT-NH2 [FAM-β-Ala-…-NH2]
fold reduction in binding against wild-type GST-BRCA1 (BRCT)2 [5]: 6 fold

B1: peptide 8.6 (peptide)
peptide: MCTIDFDEYRFRKT
HELM: PEPTIDE1{[ac].M.C.T.I.D.[O=C([C@H](Cc1ccc(F)cc1)N[*:1])[*:2]].D.E.Y.R.[O=C([C@H](Cc1ccc(F)cc1)N[*:1])[*:2]].R.K.T.[am]}$$$$V2.0
SMILES: CC[C@H](C)[C@H](NC(=O)[C@@H](NC(=O)[C@H](CS)NC(=O)[C@H](CCSC)NC(C)=O)[C@@H](C)O)C(=O)N[C@@H](CC(=O)O)C(=O)N[C@@H](Cc1ccc(F)cc1)C(=O)N[C@@H](CC(=O)O)C(=O)N[C@@H](CCC(=O)O)C(=O)N[C@@H](Cc1ccc(O)cc1)C(=O)N[C@@H](CCCNC(=N)N)C(=O)N[C@@H](Cc1ccc(F)cc1)C(=O)N[C@@H](CCCNC(=N)N)C(=O)N[C@@H](CCCCN)C(=O)N[C@H](C(N)=O)[C@@H](C)O
IC50 [6]: 10 µM
Kd [4]: 3.7 µM
dH (printed as a magnitude; the paper calls it negative) [4]: 24.6 kcal/mol

Now from value to molecule:

IC50 [2]: 24 ± 2 µM
Molecule: CC[C@H](C)[C@H](NC(=O)[C@H](Cc1ccc(F)cc1)NC(=O)[C@H](CC(=O)O)NC(=O)[C@H](CC(N)=O)NC(=O)[C@H](CS)NC(=O)[C@H](CCSC)NC(C)=O)C(=O)N[C@@H](Cc1ccc(F)cc1)C(=O)N[C@@H](CCCNC(=N)N)C(=O)N[C@@H](CCCNC(=N)N)C(=O)N[C@@H](CO)C(=O)N[C@H](C(=O)N[C@@H](Cc1ccc(F)cc1)C(=O)N[C@@H](CCCNC(=N)N)C(=O)N[C@@H](C)C(N)=O)[C@@H](C)O [8.1] (Ac-MCND[Phe(4-F)]I[Phe(4-F)]RRST[Phe(4-F)]RA-NH2)

IC50 [2]: 49 ± 5 µM
Molecule: CC[C@H](C)[C@H](NC(=O)[C@H](Cc1ccc(F)cc1)NC(=O)[C@H](CC(=O)O)NC(=O)[C@H](CO)NC(=O)[C@H](CS)NC(=O)[C@H](CCSC)NC(C)=O)C(=O)N[C@@H](Cc1ccc(F)cc1)C(=O)N[C@@H](CO)C(=O)N[C@@H](CCCNC(=N)N)C(=O)N[C@@H](CCCNC(=N)N)C(=O)N[C@H](C(=O)N[C@@H](Cc1ccc(O)cc1)C(=O)N[C@H](C(=O)N[C@@H](Cc1ccc(F)cc1)C(N)=O)[C@@H](C)O)[C@@H](C)O [8.2] (Ac-MCSD[Phe(4-F)]I[Phe(4-F)]SRRTYT[Phe(4-F)]-NH2)
